Measured values published in ChEMBL document CHEMBL1641390, “Structure and cytotoxicity of diterpenoids from Isodon eriocalyx” (J Nat Prod, 2010).

How the values were obtained:
Assay type in all cases: functional, cell-based
[1] = test system: HT-29; assay: Cytotoxicity against human HT-29 cells after 72 hrs by sulforhodamine B assay; conditions: HT-29, 72 h
Summary of the method: (§1)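 Cells plated 24 h, then exposed to five concentrations in duplicate for 72 h at 37 °C, 5% CO2. Saline vehicle control. TCA-fixed, SRB-stained, dye solubilized in 10 mM Tris, A510 read. Inhibition relative to control, expressed as IC50.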

[2] = test system: Bel-7402; assay: Cytotoxicity against human Bel7402 cells after 72 hrs by sulforhodamine B assay; conditions: Bel-7402, 72 h
Summary of the method: as §1, with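 “HT-29 and SK-OV-3 (ATCC) grown in McCoy's 5a, BEL-7402 (Shanghai Cell Bank) in RPMI 1640, all with 10% FBS. Cells” for “Cells”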

[3] = test system: SK-OV-3; assay: Cytotoxicity against human SKOV3 cells after 72 hrs by sulforhodamine B assay; conditions: SK-OV-3, 72 h
Summary of the method: as §1, with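 “HT-29 and SK-OV-3 (ATCC) grown in McCoy's 5a, BEL-7402 (Shanghai Cell Bank) in RPMI 1640, all with 10% FBS. Cells” for “Cells”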

Row | Compound | IC50 [1] [µM] | IC50 [2] [µM] | IC50 [3] [µM]
1 | C=C(C=O)[C@@H]1CC[C@@H]2[C@@H](C1)C(=O)[C@@H](O)[C@@H]1[C@](C)(COC(C)=O)[C@@H](O)CC[C@]12C [ERIOCASIN C] | > 10 | > 10 | > 10
2 | C=C(C=O)[C@@H]1CC[C@@H]2[C@@H](C1)C(=O)[C@@H](O)[C@@H]1[C@](C)(COC(C)=O)[C@@H](OC(C)=O)CC[C@]12C | > 10 | > 10 | > 10
3 | C=C1C(=O)[C@@]23[C@H](O)C[C@@H]4C(C)(C)CC[C@H](O)[C@@]4(COC(C)=O)[C@@H]2CC[C@@H]1[C@H]3O [HENRYIN] | 6 | > 10 | 5.9
4 | C=C1C(=O)[C@@]23C[C@H]1C[C@H]1O[C@H](O)[C@@H]4[C@](C)(COC(C)=O)CC[C@@H](OC2=O)[C@@]4(CO)[C@H]13 [MAOESIN A] | > 10 | > 10 | > 10
5 | COc1cccc2c1C(=O)c1c(O)c3c(c(O)c1C2=O)C[C@@](O)(C(=O)CO)C[C@@H]3O[C@H]1C[C@H](N)[C@H](O)[C@H](C)O1 [DOXORUBICIN] | – | 0.067 | 0.17
6 | C=C(CO)[C@@H]1C[C@@H](OC(C)=O)[C@@H]2[C@@H](C1)C(=O)[C@@H](O)[C@@H]1C(C)(C)CCC[C@@]21C [ERIOCASIN E] | > 10 | > 10 | > 10
7 | C=C1C(O)[C@]23C[C@H]1CC[C@H]2[C@@]1(C)[C@H]([C@H](OC(C)=O)C3=O)[C@](C)(COC(C)=O)CC[C@@H]1O (stereo partly drawn) [MAOESIN E] | > 10 | > 10 | > 10
8 | C=C1C(=O)[C@]23C[C@H]1CC[C@H]2[C@@]12CO[C@@]3(O)[C@@H](O)[C@@H]1C(C)(C)CC[C@@H]2OC(C)=O [EFFUSANIN B] | 4.1 | 7.3 | 2.1
9 | C=C1C(=O)[C@]23C[C@H]1CC[C@H]2[C@@]12CO[C@]3(O)[C@@H](O)[C@@H]1[C@](C)(COC(C)=O)CC[C@@H]2OC(C)=O [EFFUSANIN D] | 5.9 | > 10 | 9.1
10 | C=C1C(=O)[C@@]23C[C@H]1C[C@H]1OC(O)[C@@H]4[C@](C)(COC(C)=O)[C@H](OC(C)=O)C[C@@H](OC2=O)[C@@]4(CO)[C@H]13 (stereo partly drawn) | > 10 | > 10 | > 10
11 | C=C(C=O)[C@@H]1CC[C@@H]2[C@@H](C1)C(=O)[C@@H](O)[C@@H]1[C@](C)(COC(C)=O)[C@@H](OC(C)=O)C[C@H](O)[C@@]21C | > 10 | > 10 | 5.1
12 | C=C(C=O)[C@@H]1CC[C@@H]2[C@@H](C1)C(=O)[C@@H](O)[C@@H]1C(C)(C)[C@H](O)CC[C@@]21C | 8.1 | > 10 | 7.3
13 | C=C(C=O)[C@@H]1CC[C@@H]2[C@@H](C1)C(=O)[C@@H](O)[C@@H]1[C@](C)(COC(C)=O)CC[C@H](O)[C@@]21C [ERIOCASIN D] | > 10 | > 10 | 5.7
14 | C=C1C(=O)[C@]23C[C@H]1C=C[C@H]2[C@]12CC[C@H](OC(C)=O)[C@@](C)(COC(C)=O)[C@H]1[C@H](O)[C@]3(O)OC2 [MAOESIN D] | 7.3 | > 10 | > 10
15 | C=C1C(=O)[C@]23C[C@H]1C[C@@H](O)[C@H]2[C@]12CC[C@H](OC(C)=O)[C@@](C)(COC(C)=O)[C@H]1[C@H](O)[C@]3(O)OC2 [MAOESIN C] | > 10 | > 10 | > 10
16 | CC(=O)OC[C@]1(C)C(OC(C)=O)CC[C@]23CO[C@@](O)(C[C@@H]21)[C@]12C(=O)C4(CCC45C(=O)[C@]46[C@H](O)[C@H]5CC[C@H]4[C@]45CCC(OC(C)=O)[C@@](C)(COC(C)=O)[C@H]4C[C@]6(O)OC5)[C@H](CC[C@@H]31)[C@H]2O (stereo partly drawn) [MAOECRYSTAL M] | > 10 | 6 | 7
17 | C=C1C(=O)[C@]23C[C@H]1CC[C@H]2[C@@]12CO[C@@]3(O)[C@@H](OC(C)=O)[C@@H]1[C@@](C)(COC(C)=O)CC[C@H]2OC(C)=O [MAOECRYSTAL R] | 2.4 | 4 | 3
18 | C=C1C(=O)[C@]23C[C@H]1CC[C@H]2[C@]12CCC[C@@](C)(COC(C)=O)[C@H]1[C@H](O)[C@]3(O)OC2 [LONGIKAURIN C] | 2.1 | 2.9 | 3.3
19 | C=C(C=O)[C@@H]1CCC2=C(C1)C(=O)[C@@H](O)[C@@H]1C(C)(C)[C@H](O)CC[C@@]21C [ERIOCASIN B] | > 10 | > 10 | > 10
20 | C=C1C(=O)[C@]23C[C@H]1CC[C@H]2[C@]12CC[C@H](OC(C)=O)[C@@](C)(COC(C)=O)[C@H]1[C@H](O)[C@]3(O)OC2 [MAOECRYSTAL J] | 4.2 | > 10 | 9.8
21 | C=C1[C@H]2C[C@@H](O)C3(C(=O)C[C@@H]4[C@](C)(COC(C)=O)CCC[C@@]4(C)[C@@H]3C2)[C@@H]1O [ERIOCATISIN A] | > 10 | > 10 | > 10
22 | C=C1C(OC(C)=O)[C@]23C[C@H]1CC[C@H]2[C@@]1(CC[C@H](OC(C)=O)[C@@](C)(COC(C)=O)[C@H]1C=O)COC3=O (stereo partly drawn) [MAOESIN F] | > 10 | > 10 | > 10
23 | C=C1C(=O)[C@@]23[C@@H]4C[C@@H]5C(C)(C)CC[C@H](O)[C@@]5(C(OC)O4)[C@@H]2CC[C@@H]1[C@H]3O (stereo partly drawn) [KAMEBACETAL A] | 9.8 | > 10 | 4.7
